ChEMBL document CHEMBL4196073, “The aminopyridine-3,5-dicarbonitrile core for the design of new non-nucleoside-like agonists of the human adenosine A2B receptor” (Eur J Med Chem, 2018)
Activity calls are given as the source filed them. No cut-off for these calls is given here.

Columns and labels:
Adenosine receptor A1 = molecular target: T1, Adenosine receptor A1 (Homo sapiens, UniProt P30542); test: Displacement of [3H]DPCPX from human adenosine A1 receptor expressed in CHO cell membranes after 90 mins by scintillation counting analysis
T1 sequence (P30542 whole entry): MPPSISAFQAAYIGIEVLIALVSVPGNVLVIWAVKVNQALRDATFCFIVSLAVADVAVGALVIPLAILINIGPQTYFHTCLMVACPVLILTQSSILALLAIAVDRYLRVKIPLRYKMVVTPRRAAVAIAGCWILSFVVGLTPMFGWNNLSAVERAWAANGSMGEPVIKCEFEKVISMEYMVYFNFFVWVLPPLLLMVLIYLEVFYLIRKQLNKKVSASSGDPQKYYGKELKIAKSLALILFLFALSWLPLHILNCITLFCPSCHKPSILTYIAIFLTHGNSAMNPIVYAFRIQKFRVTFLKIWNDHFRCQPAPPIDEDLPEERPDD
Method in brief: (§1)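 Hypotonic-lysed (5 mM Tris HCl, 1 mM EDTA, pH 7.4), 40000 g pelleted hA1-CHO membranes, 50 µg protein/100 µl, with 1 nM [3H]DPCPX, 90 min, 25°C, 50 mM Tris HCl pH 7.4; nonspecific with 1 µM DPCPX; GF/B filtration, scintillation. Ki via Cheng–Prusoff, four assays in triplicate; I% at 1 μM.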

Adenosine receptor A2a [1] = molecular target: T2, Adenosine receptor A2a (Homo sapiens, UniProt P29274); test: Displacement of [3H]-ZM241385 from human adenosine A2A receptor expressed in CHO cell membranes at 1 uM after 60 mins by scintillation counting analysis
[2] = molecular target: T3, Adenosine receptor A3 (Homo sapiens) (UniProt P0DMS8); test: Displacement of [125I]-ABMECA from human adenosine A3 receptor expressed in CHO cell membranes at 1 uM after 120 mins by scintillation counting analysis
T3 sequence (whole entry): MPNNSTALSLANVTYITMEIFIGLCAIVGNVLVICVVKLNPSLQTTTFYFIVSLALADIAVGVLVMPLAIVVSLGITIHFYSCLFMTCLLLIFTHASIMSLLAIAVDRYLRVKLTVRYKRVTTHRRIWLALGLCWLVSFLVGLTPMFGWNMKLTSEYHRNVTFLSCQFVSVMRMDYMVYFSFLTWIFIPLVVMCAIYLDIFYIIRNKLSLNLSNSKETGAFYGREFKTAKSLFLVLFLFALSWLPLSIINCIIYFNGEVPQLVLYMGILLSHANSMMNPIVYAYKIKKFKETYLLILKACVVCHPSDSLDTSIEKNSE
Method in brief: (§2)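 Membranes of hA3-CHO cells, 50 µg protein/100 µl, incubated 120 min at 4°C with 0.5 nM [125I]AB-MECA in 50 mM Tris HCl pH 7.4, 10 mM MgCl2, 1 mM EDTA; 1 µM AB-MECA for nonspecific; filter separation, counted. Ki by Cheng–Prusoff, four assays in triplicate; I% at 1 μM.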

Adenosine receptor A2b = molecular target: T4, Adenosine receptor A2b (Homo sapiens, UniProt P29275); test: Agonist activity at human adenosine A2B receptor expressed in CHO cell membranes assessed as induction of cAMP accumulation by AlphaScreen assay; format: functional, cell-based
T4 sequence (P29275 whole entry): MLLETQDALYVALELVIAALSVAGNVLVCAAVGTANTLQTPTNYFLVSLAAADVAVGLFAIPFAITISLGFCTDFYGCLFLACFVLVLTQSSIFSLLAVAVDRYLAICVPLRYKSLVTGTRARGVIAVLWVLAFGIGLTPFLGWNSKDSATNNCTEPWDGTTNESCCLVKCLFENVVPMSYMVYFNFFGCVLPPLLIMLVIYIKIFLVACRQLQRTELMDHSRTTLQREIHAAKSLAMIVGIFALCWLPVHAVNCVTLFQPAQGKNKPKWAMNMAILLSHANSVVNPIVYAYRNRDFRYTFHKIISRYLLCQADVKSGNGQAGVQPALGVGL
Method in brief: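 Intact hA2B-transfected CHO cells, trypsin-detached, stimulated in HBSS/5 mM HEPES/0.5 mM Ro 20-1724/0.1% BSA with compound alone at 1 nM–1 μM; cAMP read by AlphaScreen kit; EC50 from four separate assays each in triplicate, mean ± SEM.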

[3] = molecular target: T5, Adenosine receptor A2b (Homo sapiens) (UniProt P29275); test: Agonist activity at human adenosine A2B receptor expressed in CHO cell membranes assessed as induction of cAMP accumulation at 1 uM by AlphaScreen assay relative to NECA; format: functional, cell-based
T5 sequence (whole entry): T4 sequence (P29275 whole entry)
Method in brief: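 Whole adherent hA2B-transfected CHO cells (DMEM/F12, 10% FCS, G418), trypsin-detached, in HBSS with 5 mM HEPES, 0.5 mM Ro 20-1724, 0.1% BSA; test compound at 1 μM alone; cAMP by AlphaScreen; efficacy expressed relative to NECA 1 μM taken as 100%.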

Adenosine receptor A2a [4] = molecular target: T2, Adenosine receptor A2a; test: Displacement of [3H]-ZM241385 from human adenosine A2A receptor expressed in CHO cell membranes after 60 mins by scintillation counting analysis
[5] = molecular target: T6, Adenosine receptor A1 (Homo sapiens) (UniProt P30542); test: Displacement of [3H]DPCPX from human adenosine A1 receptor expressed in CHO cell membranes at 1 uM after 90 mins by scintillation counting analysis; method in brief: as §1
T6 sequence (whole entry): T1 sequence (P30542 whole entry)

[6] = molecular target: T5, Adenosine receptor A2b (Homo sapiens); test: Antagonist activity at human adenosine A2B receptor expressed in CHO cell membranes assessed as inhibition of NECA-stimulated cAMP accumulation at 1 uM by AlphaScreen assay; format: functional, cell-based
Method in brief: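 hA2B-transfected CHO cells in HBSS, 5 mM HEPES, 0.5 mM Ro 20-1724, 0.1% BSA; compound at 1 μM given with NECA 100 nM; cAMP production measured by AlphaScreen.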

Adenosine receptor A3 = molecular target: T7, Adenosine receptor A3 (Homo sapiens, UniProt P0DMS8); test: Displacement of [125I]-ABMECA from human adenosine A3 receptor expressed in CHO cell membranes after 120 mins by scintillation counting analysis; method in brief: as §2
T7 sequence (P0DMS8 whole entry): T3 sequence (whole entry)

Homo sapiens [7] = species: Homo sapiens; test: Selectivity index, ratio of Ki for human adenosine A1 receptor to EC50 for human adenosine A2B receptor
Homo sapiens [8] = species: Homo sapiens; test: Selectivity index, ratio of Ki for human adenosine A2A receptor to EC50 for human adenosine A2B receptor
Homo sapiens [9] = species: Homo sapiens; test: Selectivity index, ratio of Ki for human adenosine A3 receptor to EC50 for human adenosine A2B receptor

T2 sequence (P29274 whole entry): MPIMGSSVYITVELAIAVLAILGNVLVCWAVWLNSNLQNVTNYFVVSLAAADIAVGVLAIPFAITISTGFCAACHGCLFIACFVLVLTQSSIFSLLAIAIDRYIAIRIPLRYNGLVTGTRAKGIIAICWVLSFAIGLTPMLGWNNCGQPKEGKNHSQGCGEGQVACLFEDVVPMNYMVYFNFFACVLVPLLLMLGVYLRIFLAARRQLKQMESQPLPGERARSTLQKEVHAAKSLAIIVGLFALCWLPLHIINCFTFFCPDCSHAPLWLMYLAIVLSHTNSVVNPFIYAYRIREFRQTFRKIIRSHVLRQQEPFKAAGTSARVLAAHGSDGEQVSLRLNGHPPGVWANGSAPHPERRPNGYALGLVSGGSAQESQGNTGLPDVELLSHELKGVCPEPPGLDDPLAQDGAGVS

COC(=O)c1cccc(CSc2nc(N)c(C#N)c(-c3ccc(OCC4CC4)cc3)c2C#N)c1
Ki (Adenosine receptor A1): 66 nM | inhibition (Adenosine receptor A2a [1]): 1% | inhibition [2]: 4% | EC50 (Adenosine receptor A2b): 347 nM | Efficacy [3]: 27%

CC(C)COc1ccc(-c2c(C#N)c(N)nc(SCC(N)=O)c2C#N)cc1
Ki (Adenosine receptor A1): 603 nM | Ki (Adenosine receptor A2a [4]): 307 nM | inhibition [2]: 9% | Efficacy [3]: 1%

N#Cc1c(N)nc(SCc2nnn[nH]2)c(C#N)c1-c1ccc(OCC2CC2)cc1
inhibition [5]: 3% | inhibition (Adenosine receptor A2a [1]): 1% | inhibition [2]: 1% | inhibition [6]: inactive | Efficacy [3]: 25%

CNC(=O)CSc1nc(N)c(C#N)c(-c2ccc(OCC3CC3)cc2)c1C#N
inhibition [5]: 14% | inhibition (Adenosine receptor A2a [1]): 1% | inhibition [2]: 3% | EC50 (Adenosine receptor A2b): 94 nM | Efficacy [3]: 63%

N#Cc1c(N)nc(SCc2ncn[nH]2)c(C#N)c1-c1ccc(OCC2CC2)cc1
Ki (Adenosine receptor A1): 338 nM | inhibition (Adenosine receptor A2a [1]): 1% | inhibition [2]: 1% | EC50 (Adenosine receptor A2b): 51 nM | Efficacy [3]: 50%

N#Cc1c(N)nc2sc(C(N)=O)c(N)c2c1-c1ccc(OCC2CC2)cc1
inhibition [5]: 19% | inhibition (Adenosine receptor A2a [1]): 3% | inhibition [2]: 13% | Efficacy [3]: 1%

N#Cc1c(N)nc(SCc2ncc[nH]2)c(C#N)c1-c1ccc(OCC2CC2)cc1
Ki (Adenosine receptor A1): 235 nM | Ki (Adenosine receptor A2a [4]): 764 nM | Ki (Adenosine receptor A3): 474 nM | EC50 (Adenosine receptor A2b): 9.5 nM | Selectivity Index (Homo sapiens [7]): 25 | Selectivity Index (Homo sapiens [8]): 80 | Selectivity Index (Homo sapiens [9]): 50 | Efficacy [3]: 70%

N#Cc1c(N)nc(SCC2=NCCN2)c(C#N)c1-c1ccc(OCC2CC2)cc1
Ki (Adenosine receptor A1): 483 nM | inhibition (Adenosine receptor A2a [1]): 14% | inhibition [2]: 6% | inhibition [6]: inactive | Efficacy [3]: 7%

C=C(C)COc1ccc(-c2c(C#N)c(N)nc(SCC(N)=O)c2C#N)cc1
Ki (Adenosine receptor A1): 872 nM | inhibition (Adenosine receptor A2a [1]): 31% | inhibition [2]: 4% | Efficacy [3]: 2%

C=CCOc1ccc(-c2c(C#N)c(N)nc(SCC(N)=O)c2C#N)cc1
Ki (Adenosine receptor A1): 323 nM | inhibition (Adenosine receptor A2a [1]): 18% | Ki (Adenosine receptor A3): 444 nM | Efficacy [3]: 11%

CCOc1ccc(-c2c(C#N)c(N)nc(SCC(N)=O)c2C#N)cc1
Ki (Adenosine receptor A1): 345 nM | inhibition (Adenosine receptor A2a [1]): 1% | inhibition [2]: 20% | EC50 (Adenosine receptor A2b): 38 nM | Efficacy [3]: 66%

CCOc1ccc(-c2c(C#N)c(N)nc(SCc3ncc[nH]3)c2C#N)cc1
Ki (Adenosine receptor A1): 8.2 nM | Ki (Adenosine receptor A2a [4]): 221 nM | Ki (Adenosine receptor A3): 85 nM | EC50 (Adenosine receptor A2b): 11.7 nM | Efficacy [3]: 62%

N#Cc1c(N)nc(SCc2cccc(C(N)=O)c2)c(C#N)c1-c1ccc(OCC2CC2)cc1
Ki (Adenosine receptor A1): 83 nM | inhibition (Adenosine receptor A2a [1]): 25% | inhibition [2]: 1% | EC50 (Adenosine receptor A2b): 12.7 nM | Efficacy [3]: 69%

CCOc1ccc(-c2c(C#N)c(N)nc(SCC(=O)NC)c2C#N)cc1
Ki (Adenosine receptor A1): 104 nM | inhibition (Adenosine receptor A2a [1]): 8% | Ki (Adenosine receptor A3): 834 nM | EC50 (Adenosine receptor A2b): 211 nM | Efficacy [3]: 48%

CCOc1ccc(-c2c(C#N)c(N)nc(SCc3ccn[nH]3)c2C#N)cc1
Ki (Adenosine receptor A1): 21 nM | inhibition (Adenosine receptor A2a [1]): 4% | inhibition [2]: 18% | EC50 (Adenosine receptor A2b): 332 nM | Efficacy [3]: 34%

N#Cc1c(N)nc(SCc2ccn[nH]2)c(C#N)c1-c1ccc(OCC2CC2)cc1
Ki (Adenosine receptor A1): 552 nM | inhibition (Adenosine receptor A2a [1]): 2% | inhibition [2]: 6% | EC50 (Adenosine receptor A2b): 84 nM | Efficacy [3]: 48%

C=CCOc1ccc(-c2c(C#N)c(N)nc(SCc3ccn[nH]3)c2C#N)cc1
Ki (Adenosine receptor A1): 44 nM | inhibition (Adenosine receptor A2a [1]): 8% | inhibition [2]: 13% | inhibition [6]: inactive | Efficacy [3]: 7%

N#Cc1c(N)nc(SCC(=O)NCO)c(C#N)c1-c1ccc(OCC2CC2)cc1
inhibition [5]: 10% | inhibition (Adenosine receptor A2a [1]): 1% | inhibition [2]: 8% | EC50 (Adenosine receptor A2b): 182 nM | Efficacy [3]: 57%

N#Cc1c(N)nc(SCc2nc3ccccc3[nH]2)c(C#N)c1-c1ccc(OCC2CC2)cc1
inhibition [5]: 21% | inhibition (Adenosine receptor A2a [1]): 6% | inhibition [2]: 1% | inhibition [6]: inactive | Efficacy [3]: 12%

N#Cc1c(N)nc(SCC(N)=O)c(C#N)c1-c1ccc(OCC2CC2)cc1
inhibition [5]: 31% | inhibition (Adenosine receptor A2a [1]): 2% | inhibition [2]: 8% | EC50 (Adenosine receptor A2b): 31 nM | Efficacy [3]: 100%

N#Cc1c(N)nc(SCC(=O)NO)c(C#N)c1-c1ccc(OCC2CC2)cc1
Ki (Adenosine receptor A1): 536 nM | inhibition (Adenosine receptor A2a [1]): 1% | inhibition [2]: 31% | Efficacy [3]: 20%

COC(=O)CSc1nc(N)c(C#N)c(-c2ccc(OCC3CC3)cc2)c1C#N
inhibition [5]: 23% | inhibition (Adenosine receptor A2a [1]): 1% | inhibition [2]: 1% | inhibition [6]: inactive | Efficacy [3]: 1%

N#Cc1c(N)nc(SCc2cnc[nH]2)c(C#N)c1-c1ccc(OCC2CC2)cc1
inhibition [5]: 1% | inhibition (Adenosine receptor A2a [1]): 7% | inhibition [2]: 1% | EC50 (Adenosine receptor A2b): 139 nM | Efficacy [3]: 50%

N#Cc1c(N)nc(SCc2cccnc2)c(C#N)c1-c1ccc(OCC2CC2)cc1
Ki (Adenosine receptor A1): 67 nM | Ki (Adenosine receptor A2a [4]): 424 nM | inhibition [2]: 19% | Efficacy [3]: 1%

N#Cc1c(N)nc(SCc2csc(N)n2)c(C#N)c1-c1ccc(OCC2CC2)cc1
Ki (Adenosine receptor A1): 140 nM | inhibition (Adenosine receptor A2a [1]): 1% | inhibition [2]: 1% | inhibition [6]: inactive | Efficacy [3]: 17%

N#Cc1c(N)nc(SCC(N)=O)c(C#N)c1-c1ccc(OCC2CCC2)cc1
inhibition [5]: 1% | inhibition (Adenosine receptor A2a [1]): 5% | inhibition [2]: 1% | inhibition [6]: inactive | Efficacy [3]: 5%

CC(=O)Nc1ccc(-c2c(C#N)c(N)nc(SCC(N)=O)c2C#N)cc1
inhibition [5]: 17% | Ki (Adenosine receptor A2a [4]): 572 nM | Ki (Adenosine receptor A3): 742 nM | EC50 (Adenosine receptor A2b): 164 nM | Efficacy [3]: 92%

N#Cc1c(N)nc(SCn2cncn2)c(C#N)c1-c1ccc(OCC2CC2)cc1
inhibition [5]: 12% | inhibition (Adenosine receptor A2a [1]): 1% | inhibition [2]: 1% | inhibition [6]: inactive | Efficacy [3]: 1%
